Activity calls are given as the source filed them. The calls are words filed in the database; no cut-off is given here.
How the values were obtained:
Rattus norvegicus [1] = assay: Percentage fall in systolic blood pressure after 4 hours at 12.5 mg/kg given perorally; type: functional, Artery; conditions: route oral
In short: (§1)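 Male Okamoto-Aoki SHR, four per group, with a concurrent vehicle control group. Oral dosing in water (0.1 mL/10 g) on two consecutive mornings. After the day-2 dose, rats were restrained in a 30 °C chamber. Tail-cuff systolic pressure was taken at 1-4 h from four traces per rat. Result is % decrease versus control mean, by 1-tailed t test, p ≤ 0.05.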

Rattus norvegicus [2] = assay: Percentage fall in systolic blood pressure after 3 hours at 12.5 mg/kg given perorally; type: functional, Artery; conditions: route oral; in short: as §1
Rattus norvegicus [3] = assay: Percentage fall in systolic blood pressure after 4 hours at 3.1 mg/kg given perorally; type: functional, organism-based; parameters: dose 3.1 mg/kg; conditions: Artery
In short: (§2)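 Male Okamoto-Aoki spontaneously hypertensive rats, trained, in groups of four matched for mean systolic pressure; five treated groups and one vehicle control run concurrently. Oral dosing in water (solution or suspension, 0.1 mL/10 g) on two consecutive mornings. On day 2, rats were restrained at 30.0 ± 1.0 °C and tail-cuff systolic pressure recorded at 1–4 h; percent fall versus control, 1-tail t test, p ≤ 0.05.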

Rattus norvegicus [4] = assay: Percentage fall in systolic blood pressure after 2 hours at 12.5 mg/kg given perorally; type: functional, Artery; conditions: route oral; in short: as §1
Rattus norvegicus [5] = assay: Percentage fall in systolic blood pressure after 1 hours at 12.5 mg/kg given perorally; type: functional, Artery; conditions: route oral; in short: as §2
Rattus norvegicus [6] = assay: Percentage fall in systolic blood pressure after 3 hours at 3.1 mg/kg given perorally; type: functional, organism-based; parameters: dose 3.1 mg/kg; conditions: Artery; in short: as §2
Rattus norvegicus [7] = assay: Percentage fall in systolic blood pressure after 2 hours at 3.1 mg/kg given perorally; type: functional, Artery; conditions: route oral; in short: as §2
Rattus norvegicus [8] = assay: Percentage fall in systolic blood pressure after 1 hours at 3.1 mg/kg given perorally; type: functional, Artery; conditions: route oral; in short: as §2
Rattus norvegicus [9] = assay: Percentage fall in systolic blood pressure after 2 hr at 25 mg/kg given perorally; type: functional, Artery; conditions: route oral; in short: as §2
[10] = molecular target: T1, Adrenergic receptor alpha-2 (Rattus norvegicus, UniProt P22086+P19328+P22909); assay: Affinity for alpha-2 adrenergic receptor of rat cerebral cortex was determined by ligand binding using [3H]yohimbine.; type: tissue-based
T1 sequence (P22086 whole entry): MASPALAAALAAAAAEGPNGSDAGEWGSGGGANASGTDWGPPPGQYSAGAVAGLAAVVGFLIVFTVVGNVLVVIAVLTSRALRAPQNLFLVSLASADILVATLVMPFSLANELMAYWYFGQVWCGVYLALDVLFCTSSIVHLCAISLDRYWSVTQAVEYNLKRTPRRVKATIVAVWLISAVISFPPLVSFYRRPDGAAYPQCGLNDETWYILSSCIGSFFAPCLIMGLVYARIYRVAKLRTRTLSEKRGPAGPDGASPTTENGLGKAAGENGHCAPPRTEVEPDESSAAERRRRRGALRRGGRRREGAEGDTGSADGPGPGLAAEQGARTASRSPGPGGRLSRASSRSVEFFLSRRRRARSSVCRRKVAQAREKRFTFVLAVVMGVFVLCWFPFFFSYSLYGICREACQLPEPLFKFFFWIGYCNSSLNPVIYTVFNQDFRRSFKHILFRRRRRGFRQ
T1 sequence (P19328 whole entry): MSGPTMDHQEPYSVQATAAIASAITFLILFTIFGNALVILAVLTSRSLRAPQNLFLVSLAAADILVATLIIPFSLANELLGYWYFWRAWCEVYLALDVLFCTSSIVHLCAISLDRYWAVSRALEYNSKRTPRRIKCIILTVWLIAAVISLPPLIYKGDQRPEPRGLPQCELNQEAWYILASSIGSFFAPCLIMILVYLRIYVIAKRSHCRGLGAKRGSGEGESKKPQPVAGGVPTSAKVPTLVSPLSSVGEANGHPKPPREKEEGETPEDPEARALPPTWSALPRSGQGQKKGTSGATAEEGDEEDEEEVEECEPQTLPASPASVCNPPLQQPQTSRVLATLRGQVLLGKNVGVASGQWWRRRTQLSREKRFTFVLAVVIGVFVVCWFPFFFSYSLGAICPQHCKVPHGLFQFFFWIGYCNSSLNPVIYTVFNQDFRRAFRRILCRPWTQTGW
T1 sequence (P22909 whole entry): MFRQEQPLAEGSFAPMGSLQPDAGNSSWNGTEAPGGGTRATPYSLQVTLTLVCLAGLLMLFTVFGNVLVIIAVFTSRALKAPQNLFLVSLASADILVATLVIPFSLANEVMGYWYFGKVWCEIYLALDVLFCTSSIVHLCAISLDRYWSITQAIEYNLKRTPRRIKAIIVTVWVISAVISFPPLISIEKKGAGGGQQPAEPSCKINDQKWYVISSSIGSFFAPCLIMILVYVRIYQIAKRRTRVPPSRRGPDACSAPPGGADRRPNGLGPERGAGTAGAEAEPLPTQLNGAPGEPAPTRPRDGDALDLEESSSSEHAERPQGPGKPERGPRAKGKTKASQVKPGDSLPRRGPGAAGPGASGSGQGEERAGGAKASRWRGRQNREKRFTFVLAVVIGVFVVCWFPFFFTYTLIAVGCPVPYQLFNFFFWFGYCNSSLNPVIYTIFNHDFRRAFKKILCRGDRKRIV
In short: (§3)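 Washed rat cerebral cortex membranes (homogenised in 50 mM Tris-HCl pH 7.8, pelleted at 48000g, washed 3 times) at 2.5 mg/mL protein. […] Ice-cold buffer stop, then filtration. Nonspecific binding defined with 200 μmol norepinephrine. KI from IC50 by Cheng-Prusoff, given as negative log.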

Rattus norvegicus [11] = assay: Percentage fall in systolic blood pressure after 1 hr at 25 mg/kg given perorally; type: functional, Artery; conditions: route oral; in short: as §2
Rattus norvegicus [12] = assay: Percentage fall in systolic blood pressure after 4 hr at 12.5 mg/kg given perorally; type: functional, organism-based; parameters: dose 12.5 mg/kg; conditions: Artery; in short: as §2
[13] = molecular target: T2, Adrenergic receptor alpha-1 (Rattus norvegicus, UniProt P15823+P23944+P43140); assay: Affinity for alpha-1 adrenoceptor of rat cerebral cortex was determined by ligand binding using [3H]prazosin.; type: tissue-based; in short: as §3
T2 sequence (P15823 whole entry): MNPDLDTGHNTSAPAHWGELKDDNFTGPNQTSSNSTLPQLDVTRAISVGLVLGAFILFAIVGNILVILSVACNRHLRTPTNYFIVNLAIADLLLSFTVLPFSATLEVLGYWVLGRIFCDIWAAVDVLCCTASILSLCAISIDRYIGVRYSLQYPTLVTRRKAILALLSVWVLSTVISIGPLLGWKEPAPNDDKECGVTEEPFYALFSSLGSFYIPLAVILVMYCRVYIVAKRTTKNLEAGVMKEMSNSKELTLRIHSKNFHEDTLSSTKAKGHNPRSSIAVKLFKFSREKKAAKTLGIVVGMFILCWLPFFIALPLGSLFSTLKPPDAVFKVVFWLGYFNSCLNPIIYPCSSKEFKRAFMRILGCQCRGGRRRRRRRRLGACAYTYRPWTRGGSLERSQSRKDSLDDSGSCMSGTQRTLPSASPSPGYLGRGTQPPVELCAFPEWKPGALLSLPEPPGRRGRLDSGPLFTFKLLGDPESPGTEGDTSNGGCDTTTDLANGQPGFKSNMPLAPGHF
T2 sequence (P23944 whole entry): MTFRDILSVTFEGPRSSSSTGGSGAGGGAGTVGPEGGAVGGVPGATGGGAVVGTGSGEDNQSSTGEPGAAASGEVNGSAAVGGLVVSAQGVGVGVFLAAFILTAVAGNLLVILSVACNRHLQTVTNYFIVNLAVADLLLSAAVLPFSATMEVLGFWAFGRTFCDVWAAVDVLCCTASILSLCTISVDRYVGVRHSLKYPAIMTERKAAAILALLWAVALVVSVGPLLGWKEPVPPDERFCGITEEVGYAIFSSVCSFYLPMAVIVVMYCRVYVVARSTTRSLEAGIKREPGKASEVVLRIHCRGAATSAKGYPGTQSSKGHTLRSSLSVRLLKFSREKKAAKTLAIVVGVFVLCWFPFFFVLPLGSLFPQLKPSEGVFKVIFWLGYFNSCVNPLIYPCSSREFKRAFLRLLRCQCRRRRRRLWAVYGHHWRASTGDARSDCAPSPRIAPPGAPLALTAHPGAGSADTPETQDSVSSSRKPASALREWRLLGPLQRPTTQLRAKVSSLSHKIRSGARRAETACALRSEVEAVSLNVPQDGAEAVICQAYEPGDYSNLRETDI
T2 sequence (P43140 whole entry): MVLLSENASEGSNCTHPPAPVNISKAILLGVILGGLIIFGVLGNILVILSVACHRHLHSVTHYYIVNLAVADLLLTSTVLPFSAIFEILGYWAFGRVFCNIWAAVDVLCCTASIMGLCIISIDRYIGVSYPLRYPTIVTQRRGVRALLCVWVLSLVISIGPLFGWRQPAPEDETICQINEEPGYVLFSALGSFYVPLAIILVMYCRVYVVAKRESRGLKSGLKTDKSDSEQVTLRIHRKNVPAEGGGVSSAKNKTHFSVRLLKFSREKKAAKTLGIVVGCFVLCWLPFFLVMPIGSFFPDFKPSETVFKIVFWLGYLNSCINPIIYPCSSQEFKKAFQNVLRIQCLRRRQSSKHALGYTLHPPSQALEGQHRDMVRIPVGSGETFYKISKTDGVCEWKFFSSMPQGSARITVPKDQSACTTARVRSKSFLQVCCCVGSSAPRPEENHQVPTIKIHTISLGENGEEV

Rattus norvegicus [14] = assay: Percentage fall in systolic blood pressure after 2 hr at 12.5 mg/kg given perorally; type: functional, organism-based; parameters: dose 12.5 mg/kg; conditions: Artery; in short: as §2
Rattus norvegicus [15] = assay: Percentage fall in systolic blood pressure after 1 hr at 12.5 mg/kg given perorally; type: functional, organism-based; parameters: dose 12.5 mg/kg; conditions: Artery; in short: as §2
Rattus norvegicus [16] = assay: Percentage fall in systolic blood pressure after 4 hr at 25 mg/kg given perorally; type: functional, Artery; conditions: route oral; in short: as §2
Rattus norvegicus [17] = assay: Percentage fall in systolic blood pressure after 3 hr at 25 mg/kg given perorally; type: functional, Artery; conditions: route oral; in short: as §2
Rattus norvegicus [18] = assay: Percentage fall in systolic blood pressure after 3 hr at 12.5 mg/kg given perorally; type: functional, organism-based; parameters: dose 12.5 mg/kg; conditions: Artery; in short: as §2

-Log Ki [10]	-Log Ki [13]	SMILES	Decrease in SBP (Rattus norvegicus [1])	Decrease in SBP (Rattus norvegicus [2])	Decrease in SBP (Rattus norvegicus [3])	Decrease in SBP (Rattus norvegicus [4])	Decrease in SBP (Rattus norvegicus [5])	Decrease in SBP (Rattus norvegicus [6])	Decrease in SBP (Rattus norvegicus [7])	Decrease in SBP (Rattus norvegicus [8])	Decrease in SBP (Rattus norvegicus [9])	Decrease in SBP (Rattus norvegicus [11])	Decrease in SBP (Rattus norvegicus [12])	Decrease in SBP (Rattus norvegicus [14])	Decrease in SBP (Rattus norvegicus [15])	Decrease in SBP (Rattus norvegicus [16])	Decrease in SBP (Rattus norvegicus [17])	Decrease in SBP (Rattus norvegicus [18])
		CN1CC2(CCN(CCCC(=O)c3ccc(F)cc3)CC2)OCC1=O	19%	25%	Not significant	37%	46%	Not significant	27%	26%								
4.92	7.61	O=C(NC1CCN(CCc2c[nH]c3ccccc23)CC1)c1ccccc1 [INDORAMIN]									28%	27%	inactive	inactive	inactive	30%	34%	inactive

Reference: ChEMBL document CHEMBL1122233, “Antihypertensive 9-substituted 1-oxa-4,9-diazaspiro[5.5]undecan-3-ones” (J Med Chem, 1983)
